# Reference: ChEMBL document CHEMBL3102812 (J Med Chem, 2013)
# Calls of active or inactive are those of the source. No cut-off for these calls is given here.
# Tested on: not listed separately
# Test: Partition coefficient, log D of the compound at pH 7.4 by chromatographic method
# Details: octanol/water
row,Structure (SMILES),chromatographic logD
1,N#Cc1ccc(C(C(=O)N2CCN(c3ccc(C(F)(F)F)nc3)CC2)c2cccnc2)cc1 (stereo unspecified),3
2,O=C([C@H](c1ccc(Cl)cc1)c1cccnc1)N1CCN(c2ccc(C(F)(F)F)cc2)CC1,4.5
3,N#Cc1ccc(N(c2cccnc2)C2CCN(c3ccc(C(F)(F)F)cc3)CC2)cc1,4.7
4,N#Cc1ccccc1N1CCC(N(c2ccc(C(F)(F)F)cc2)c2cccnc2)CC1,4.9
5,FC(F)(F)c1ccc(N(c2cncnc2)C2CCN(c3ccc(C(F)(F)F)cn3)CC2)cc1,4.9

# Tested on: not listed separately
# Test: Kinetic aqueous solubility of the compound in phosphate buffer at pH 6.5 by nephelometric analysis
# Details: not given
row,Structure (SMILES),solubility kinetic [µg/mL]
1,N#Cc1ccc(C(C(=O)N2CCN(c3ccc(C(F)(F)F)nc3)CC2)c2cccnc2)cc1 (stereo unspecified),25
2,O=C([C@H](c1ccc(Cl)cc1)c1cccnc1)N1CCN(c2ccc(C(F)(F)F)cc2)CC1,1.6
3,N#Cc1ccc(N(c2cccnc2)C2CCN(c3ccc(C(F)(F)F)cc3)CC2)cc1,< 1.6
4,N#Cc1ccccc1N1CCC(N(c2ccc(C(F)(F)F)cc2)c2cccnc2)CC1,< 1.6
5,FC(F)(F)c1ccc(N(c2cncnc2)C2CCN(c3ccc(C(F)(F)F)cn3)CC2)cc1,< 1.6

# Target: Cytochrome P450 3A4 (Homo sapiens, UniProt P08684)
# Sequence (P08684 whole entry): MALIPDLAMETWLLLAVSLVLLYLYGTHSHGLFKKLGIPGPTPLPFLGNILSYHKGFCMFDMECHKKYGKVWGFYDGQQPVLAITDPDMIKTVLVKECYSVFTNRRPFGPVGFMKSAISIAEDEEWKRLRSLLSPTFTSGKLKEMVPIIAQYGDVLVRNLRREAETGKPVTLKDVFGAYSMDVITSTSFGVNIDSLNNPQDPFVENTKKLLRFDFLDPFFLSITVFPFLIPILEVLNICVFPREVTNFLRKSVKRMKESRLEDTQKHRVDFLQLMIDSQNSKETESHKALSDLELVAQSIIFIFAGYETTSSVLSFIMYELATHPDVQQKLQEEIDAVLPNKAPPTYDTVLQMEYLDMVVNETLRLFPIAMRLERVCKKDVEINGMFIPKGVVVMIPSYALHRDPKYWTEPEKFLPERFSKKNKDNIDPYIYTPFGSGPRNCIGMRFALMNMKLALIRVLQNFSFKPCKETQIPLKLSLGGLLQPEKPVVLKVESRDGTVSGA
# Test: Inhibition of CYP3A4 in human liver microsomes assessed as 6beta-hydroxylation of testosterone
# Details: not given
row,Structure (SMILES),IC50 [nM]
1,N#Cc1ccc(C(C(=O)N2CCN(c3ccc(C(F)(F)F)nc3)CC2)c2cccnc2)cc1 (stereo unspecified),> 20000
2,O=C([C@H](c1ccc(Cl)cc1)c1cccnc1)N1CCN(c2ccc(C(F)(F)F)cc2)CC1,17000
3,N#Cc1ccccc1N1CCC(N(c2ccc(C(F)(F)F)cc2)c2cccnc2)CC1,5200
4,FC(F)(F)c1ccc(N(c2cncnc2)C2CCN(c3ccc(C(F)(F)F)cn3)CC2)cc1,6300

# Tested on: Trypanosoma cruzi
# Test: Antitrypanosomal activity against Trypanosoma cruzi Tulahuen 6 amastigotes infected in rat L6 cells after 96 hrs by colorimetric method
# Assay type: functional, organism-based
# Details: Tulahuen 6, L6, 96 h
row,Structure (SMILES),IC50 [nM]
1,Cc1ncsc1C(=O)N1CCC(NC(c2ccc(C(F)(F)F)cc2)c2cccnc2)CC1 (stereo unspecified),58
2,N#Cc1ccc(C(c2cccnc2)N2CCC(NC(=O)c3c(F)cccc3F)CC2)cc1 (stereo unspecified),19
3,N#Cc1ccc(N(c2cccnc2)C2CCN(c3ccc(C(F)(F)F)cc3)CC2)cc1,3
4,N#Cc1cccc(N2CCC(NC(c3cccnc3)c3ccc(Cl)cc3F)CC2)c1 (stereo unspecified),13
5,FC(F)(F)c1ccc(N2CCC(N(c3ccc(C(F)(F)F)cc3)c3cccnc3)CC2)cc1,17
6,Fc1cc(Cl)ccc1C(NC1CCN(c2ccc(C(F)(F)F)cc2)CC1)c1cccnc1 (stereo unspecified),11
7,FC(F)(F)c1ccc(N(c2cncnc2)C2CCN(c3ccc(C(F)(F)F)cn3)CC2)cc1,5
8,N#Cc1ccc(C(c2cccnc2)N2CCC(NC(=O)c3ccccc3)CC2)cc1 (stereo unspecified),24
9,Cc1cc(C(=O)NC2CCN(C(c3ccc(C#N)cc3)c3cccnc3)CC2)n(C)n1 (stereo unspecified),47

# Tested on: Mus musculus
# Test: Toxicity in Swiss mouse at 20 mg/kg, po
# Details: in vivo
row,Structure (SMILES),Activity
1,Cc1ncsc1C(=O)N1CCC(NC(c2ccc(C(F)(F)F)cc2)c2cccnc2)CC1 (stereo unspecified),Non-toxic
2,N#Cc1ccc(C(O)(c2ccc(C(F)(F)F)cc2)c2cccnc2)cc1 (stereo unspecified),Non-toxic
3,N#Cc1ccc(C(c2cccnc2)N2CCC(NC(=O)c3c(F)cccc3F)CC2)cc1 (stereo unspecified),Non-toxic
4,N#Cc1ccc(N(c2cccnc2)C2CCN(c3ccc(C(F)(F)F)cc3)CC2)cc1,Non-toxic
5,N#Cc1cccc(N2CCC(NC(c3cccnc3)c3ccc(Cl)cc3F)CC2)c1 (stereo unspecified),Non-toxic
6,Fc1cc(Cl)ccc1C(NC1CCN(c2ccc(C(F)(F)F)cc2)CC1)c1cccnc1 (stereo unspecified),Non-toxic
7,FC(F)(F)c1ccc(N(c2cncnc2)C2CCN(c3ccc(C(F)(F)F)cn3)CC2)cc1,Non-toxic
8,N#Cc1ccc(C(O)(c2ccc(C(F)(F)F)cc2)c2cccnc2)c(F)c1 (stereo unspecified),Non-toxic
9,N#Cc1ccc(C(c2cccnc2)N2CCC(NC(=O)c3ccccc3)CC2)cc1 (stereo unspecified),Non-toxic
10,Cc1cc(C(=O)NC2CCN(C(c3ccc(C#N)cc3)c3cccnc3)CC2)n(C)n1 (stereo unspecified),Non-toxic

# Tested on: Trypanosoma cruzi
# Test: Antitrypanosomal activity against Trypanosoma cruzi Tulahuen 6 infected in Swiss mouse assessed as reduction in blood parasitemia at 20 mg/kg, po qd administered on day 8 post-infection for 10 days by microscopic analysis
# Assay type: functional, organism-based
# Design: dose 20 mg/kg
# Details: not given
# Procedure, shortened: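 Infected Swiss mice dosed orally at 20 mg/kg once daily for up to 10 days starting day 8 pi; blood parasitemia followed by microscopy throughout dosing, scored as cleared or not during the dosing period.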
row,Structure (SMILES),Activity
1,Cc1ncsc1C(=O)N1CCC(NC(c2ccc(C(F)(F)F)cc2)c2cccnc2)CC1 (stereo unspecified),inactive
2,N#Cc1ccc(C(O)(c2ccc(C(F)(F)F)cc2)c2cccnc2)cc1 (stereo unspecified),Active
3,N#Cc1ccc(C(c2cccnc2)N2CCC(NC(=O)c3c(F)cccc3F)CC2)cc1 (stereo unspecified),inactive
4,N#Cc1cccc(N2CCC(NC(c3cccnc3)c3ccc(Cl)cc3F)CC2)c1 (stereo unspecified),inactive
5,Fc1cc(Cl)ccc1C(NC1CCN(c2ccc(C(F)(F)F)cc2)CC1)c1cccnc1 (stereo unspecified),Active
6,N#Cc1ccc(C(O)(c2ccc(C(F)(F)F)cc2)c2cccnc2)c(F)c1 (stereo unspecified),Active
7,N#Cc1ccc(C(c2cccnc2)N2CCC(NC(=O)c3ccccc3)CC2)cc1 (stereo unspecified),inactive
8,Cc1cc(C(=O)NC2CCN(C(c3ccc(C#N)cc3)c3cccnc3)CC2)n(C)n1 (stereo unspecified),inactive

# Tested on: not listed separately
# Test: Kinetic aqueous solubility of the compound in phosphate buffer at pH 2 by nephelometric analysis
# Details: phosphate buffer
row,Structure (SMILES),solubility kinetic [µg/mL]
1,N#Cc1ccc(C(C(=O)N2CCN(c3ccc(C(F)(F)F)nc3)CC2)c2cccnc2)cc1 (stereo unspecified),> 100
2,O=C([C@H](c1ccc(Cl)cc1)c1cccnc1)N1CCN(c2ccc(C(F)(F)F)cc2)CC1,> 100
3,N#Cc1ccc(N(c2cccnc2)C2CCN(c3ccc(C(F)(F)F)cc3)CC2)cc1,25
4,N#Cc1ccccc1N1CCC(N(c2ccc(C(F)(F)F)cc2)c2cccnc2)CC1,> 100
5,FC(F)(F)c1ccc(N(c2cncnc2)C2CCN(c3ccc(C(F)(F)F)cn3)CC2)cc1,12.5
